Source: ChEMBL document CHEMBL1275449, “Potent in vitro antifungal activities of naturally occurring acetylenic acids” (Antimicrob Agents Chemother, 2008)
In brackets after ≈: the same amount, converted by molar mass. Activity calls are given as the source filed them. The calls are words filed in the database; no cut-off is given here.

Assays:
Candida albicans [1] = experiment: Antifungal activity against Candida albicans ATCC 90028 at 68.3 uM after 48 hrs by CLSI method; format: functional, organism-based
Summary of the method: (§1)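 Candida inocula came from 24–72-h SD agar colonies suspended in saline. They were diluted by OD630 standard curve into RPMI 1640 (0.2% dextrose, 0.03% glutamine, 0.165 M MOPS, pH 7.0) to 1.5 × 10³ CFU/ml. Compounds were run as 11 twofold dilutions in 20% DMSO-saline, in duplicate, at 35°C for 48 h, with OD530 read before and after. Percent growth at the top concentration, IC50, MIC, and MFC (SD agar plating) were derived.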

Candida albicans [2] = experiment: Antifungal activity against Candida albicans ATCC 200955 at 68.3 uM after 48 hrs by CLSI method; format: functional, organism-based; summary of the method: as §1
Candida albicans [3] = experiment: Antifungal activity against Fluconazole resistant Candida albicans isolate 1 at 68.3 uM after 48 hrs by CLSI method; format: functional, organism-based
Summary of the method: (§2)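 Candida in CLSI broth microdilution. Saline colony suspension set to 1.5 × 10³ CFU/ml (final) in MOPS-buffered RPMI 1640, pH 7.0. Test agent given as twofold serial dilutions in 20% DMSO-saline, duplicate wells. 35°C for 48 h. Growth read as OD530 before and after incubation. Percent inhibition scored at the highest test concentration.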

Candida albicans [4] = experiment: Antifungal activity against Fluconazole resistant Candida albicans isolate 17 at 68.3 uM after 48 hrs by CLSI method; format: functional, organism-based; summary of the method: as §2
Nakaseomyces glabratus = experiment: Antifungal activity against Candida glabrata ATCC 90030 at 68.3 uM after 48 hrs by CLSI method; format: functional, organism-based; summary of the method: as §1
Pichia kudriavzevii [5] = experiment: Antifungal activity against Candida krusei ATCC 6258 at 68.3 uM after 48 hrs by CLSI method; format: functional, organism-based
Summary of the method: (§3)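 Yeast suspensions made from 3-5 colonies off 24-72 h SD agar plates in saline. They were diluted by OD630 standard curve in RPMI 1640 (0.2% dextrose, 0.03% glutamine, 0.165 M MOPS, pH 7.0) to 1.5 × 10³ CFU/ml. Twofold dilutions (11 concentrations, 20% DMSO-saline) run in duplicate. OD530 read before and after 35°C, 48 h. Line values are top test concentrations; no-growth endpoints give MIC/MFC.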

Trichophyton rubrum [6] = experiment: Antifungal activity against Trichophyton rubrum ATCC 10218 by CLSI method; format: functional, organism-based
Summary of the method: (§4)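 Growth scraped from 1- to 6-week-old potato dextrose slants and filtered through Miracloth. Diluted in 5% Alamar blue-RPMI 1640 (MOPS pH 7.0) to 2.7 × 10⁴ CFU/ml. Eleven twofold dilutions in duplicate. Fluorescence at 544 nm excitation/590 nm emission read before and after 35°C, 5 days. IC50 fitted from percent growth. MIC taken as no detectable growth; MFC from clear or blue wells plated on PD agar.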

Candida parapsilosis [7] = experiment: Antifungal activity against Candida parapsilosis ATCC 22019 at 68.3 uM after 48 hrs by CLSI method; format: functional, organism-based; summary of the method: as §3
Trichophyton rubrum [8] = experiment: Antifungal activity against Trichophyton rubrum ATCC MYA-4438 by CLSI method; format: functional, organism-based; summary of the method: as §4
[9] = system: Trichophyton mentagrophytes; experiment: Antifungal activity against Trichophyton mentagrophytes ATCC 9533 by CLSI method; format: functional, organism-based; summary of the method: as §4
Candida tropicalis [10] = experiment: Antifungal activity against Candida tropicalis ATCC 750 at 68.3 uM after 48 hrs by CLSI method; format: functional, organism-based; summary of the method: as §3
[11] = system: Trichophyton mentagrophytes; experiment: Antifungal activity against Trichophyton mentagrophytes ATCC MYA-4439 by CLSI method; format: functional, organism-based; summary of the method: as §4
Cryptococcus neoformans [12] = experiment: Antifungal activity against Cryptococcus neoformans ATCC 66031 after 72 hrs by CLSI method; format: functional, organism-based; settings: ATCC 66031, 72 h
Summary of the method: (§5)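 SD broth replaced RPMI because growth in RPMI was poor; other CLSI conditions were kept. Inoculum was 1.5 × 10³ CFU/ml from colonies on SD agar, checked by plating. Twofold serial dilutions (11 concentrations) in 20% DMSO-saline were tested in duplicate. OD530 was read before and after incubation at 35°C for 72 h. Percent growth gave IC50; the MIC is the lowest concentration with no detectable growth.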

Cryptococcus neoformans [13] = experiment: Antifungal activity against Cryptococcus neoformans ATCC 90113 after 72 hrs by CLSI method; format: functional, organism-based; settings: ATCC 90113, 72 h; summary of the method: as §5
Candida tropicalis [14] = experiment: Antifungal activity against Candida tropicalis ATCC 750 after 48 hrs by CLSI method; format: functional, organism-based; settings: ATCC 750, 48 h; summary of the method: as §3
Candida parapsilosis [15] = experiment: Antifungal activity against Candida parapsilosis ATCC 22019 after 48 hrs by CLSI method; format: functional, organism-based; settings: Lodderomyces parapsilosis, ATCC 22019, 48 h; summary of the method: as §3
Pichia kudriavzevii [16] = experiment: Antifungal activity against Candida krusei ATCC 6258 after 48 hrs by CLSI method; format: functional, organism-based; settings: ATCC 6258, 48 h; summary of the method: as §1
Candida albicans [17] = experiment: Antifungal activity against Fluconazole resistant Candida albicans clinical isolate 17 after 48 hrs by CLSI method; format: functional, organism-based
Summary of the method: (§6)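 CLSI broth microdilution. Colonies from 24–72 h SD agar suspended in saline and sized by OD630 standard curve. Inoculum 1.5 × 10³ CFU/ml (final) in RPMI 1640 (0.2% dextrose, 0.03% glutamine, 0.165 M MOPS, pH 7.0). Twofold dilutions (11 levels) from 20% DMSO-saline, in duplicate. 35°C for 48 h, OD530 read before and after. IC50 fitted from % growth. MIC: no detectable growth. MFC: subculture onto SD agar.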

Aspergillus fumigatus [18] = experiment: Antifungal activity against Aspergillus fumigatus ATCC 204305 at 68.3 uM after 48 hrs by CLSI method; format: functional, organism-based
Candida albicans [19] = experiment: Antifungal activity against Fluconazole resistant Candida albicans clinical isolate 1 after 48 hrs by CLSI method; format: functional, organism-based; summary of the method: as §6
Aspergillus fumigatus [20] = experiment: Antifungal activity against Aspergillus fumigatus ATCC 90906 at 68.3 uM after 48 hrs by CLSI method; format: functional, organism-based
Candida albicans [21] = experiment: Antifungal activity against Candida albicans ATCC 200955 after 48 hrs by CLSI method; format: functional, organism-based; settings: ATCC 200955, 48 h; summary of the method: as §6
Aspergillus niger [22] = experiment: Antifungal activity against Aspergillus niger ATCC 16404 at 68.3 uM after 48 hrs by CLSI method; format: functional, organism-based
Candida albicans [23] = experiment: Antifungal activity against Candida albicans ATCC 90028 after 48 hrs by CLSI method; format: functional, organism-based; settings: ATCC 90028, 48 h; summary of the method: as §6
Candida albicans [24] = experiment: Antifungal activity against Candida albicans ATCC 32354 after 48 hrs by CLSI method; format: functional, organism-based; settings: ATCC 32354, 48 h; summary of the method: as §6
Trichophyton rubrum [25] = experiment: Antifungal activity against Trichophyton rubrum ATCC MYA-4438 at 68.3 uM after 5 days by CLSI method; format: functional, organism-based
Candida albicans [26] = experiment: Antifungal activity against Candida albicans ATCC 14053 after 48 hrs by CLSI method; format: functional, organism-based; settings: ATCC 14053, 48 h; summary of the method: as §6
Candida albicans [27] = experiment: Antifungal activity against Candida albicans ATCC 60193 after 48 hrs by CLSI method; format: functional, organism-based; settings: ATCC 60193, 48 h; summary of the method: as §6
Candida albicans [28] = experiment: Antifungal activity against Candida albicans ATCC 14053 at 68.3 uM after 48 hrs by CLSI method; format: functional, organism-based
Candida albicans [29] = experiment: Antifungal activity against Candida albicans ATCC 60193 at 68.3 uM after 48 hrs by CLSI method; format: functional, organism-based; summary of the method: as §1
Candida albicans [30] = experiment: Antifungal activity against Candida albicans ATCC 32354 at 68.3 uM after 48 hrs by CLSI method; format: functional, organism-based; summary of the method: as §1
Aspergillus niger [31] = experiment: Antifungal activity against Aspergillus niger ATCC 16404 after 48 h by CLSI method; settings: ATCC 16404, 48 h
Aspergillus flavus = experiment: Antifungal activity against Aspergillus flavus ATCC 204304 after 48 h by CLSI method; settings: ATCC 204304, 48 h
Aspergillus fumigatus [32] = experiment: Antifungal activity against Aspergillus fumigatus ATCC 90906 after 48 h by CLSI method; settings: ATCC 90906, 48 h
Aspergillus fumigatus [33] = experiment: Antifungal activity against Aspergillus fumigatus ATCC 204305 after 48 h by CLSI method; settings: ATCC 204305, 48 h

CN(C/C=C/C#CC(C)(C)C)Cc1cccc2ccccc12 [TERBINAFINE]
Activity (Candida albicans [1]): inactive | Activity (Candida albicans [2]): inactive | Activity (Candida albicans [3]): inactive | Activity (Candida albicans [4]): inactive | Activity (Nakaseomyces glabratus): inactive | Activity (Pichia kudriavzevii [5]): inactive | IC50 (Trichophyton rubrum [6]): < 20 nM | MFC (Trichophyton rubrum [6]): 0.13 µM (≈ 0.0379 µg/mL) | MIC (Trichophyton rubrum [6]): 0.1 µM (≈ 0.0291 µg/mL) | Activity (Candida parapsilosis [7]): inactive | IC50 (Trichophyton rubrum [8]): 4200 nM | MIC (Trichophyton rubrum [8]): 21.4 µM (≈ 6.24 µg/mL) | IC50 [9]: < 20 nM | MFC [9]: 0.27 µM (≈ 0.0787 µg/mL) | MIC [9]: 0.05 µM (≈ 0.0146 µg/mL) | Activity (Candida tropicalis [10]): inactive | IC50 [11]: < 20 nM | MFC [11]: 0.27 µM (≈ 0.0787 µg/mL) | MIC [11]: 0.17 µM (≈ 0.0495 µg/mL) | IC50 (Cryptococcus neoformans [12]): 400 nM | MFC (Cryptococcus neoformans [12]): 8.6 µM (≈ 2.51 µg/mL) | MIC (Cryptococcus neoformans [12]): 4.3 µM (≈ 1.25 µg/mL) | IC50 (Cryptococcus neoformans [13]): 500 nM | MFC (Cryptococcus neoformans [13]): 1.1 µM (≈ 0.321 µg/mL) | MIC (Cryptococcus neoformans [13]): 1.1 µM (≈ 0.321 µg/mL) | IC50 (Candida tropicalis [14]): 45400 nM | IC50 (Candida parapsilosis [15]): 400 nM | MIC (Candida parapsilosis [15]): 42.9 µM (≈ 12.5 µg/mL) | IC50 (Pichia kudriavzevii [16]): > 68300 nM | IC50 (Candida albicans [17]): > 68300 nM | Activity (Aspergillus fumigatus [18]): inactive | IC50 (Candida albicans [19]): 11200 nM | Activity (Aspergillus fumigatus [20]): inactive | IC50 (Candida albicans [21]): 3100 nM | MIC (Candida albicans [21]): 51.5 µM (≈ 15 µg/mL) | Activity (Aspergillus niger [22]): inactive | IC50 (Candida albicans [23]): 10800 nM | IC50 (Candida albicans [24]): 2600 nM | Activity (Trichophyton rubrum [25]): inactive | IC50 (Candida albicans [26]): 13700 nM | IC50 (Candida albicans [27]): 5300 nM | Activity (Candida albicans [28]): inactive | Activity (Candida albicans [29]): inactive | Activity (Candida albicans [30]): inactive | IC50 (Aspergillus niger [31]): 700 nM | MIC (Aspergillus niger [31]): 2.1 µM (≈ 0.612 µg/mL) | IC50 (Aspergillus flavus): 300 nM | MFC (Aspergillus flavus): 8.6 µM (≈ 2.51 µg/mL) | MIC (Aspergillus flavus): 2.1 µM (≈ 0.612 µg/mL) | IC50 (Aspergillus fumigatus [32]): 1000 nM | MIC (Aspergillus fumigatus [32]): 4.3 µM (≈ 1.25 µg/mL) | IC50 (Aspergillus fumigatus [33]): 1100 nM | MIC (Aspergillus fumigatus [33]): 4.3 µM (≈ 1.25 µg/mL)
